pIC50: −log10 of the molar value.
Legend:
Leishmania donovani = assay: Antileishmanial activity against Leishmania donovani MHOM/ET/67/L82 amastigotes assessed as growth inhibition incubated for 70 hrs by resazurin based inverted microscopic analysis; format: functional, organism-based
Outline: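 Axenic L. donovani amastigotes (MHOM/ET/67/L82); racemates tested unless stated; miltefosine as positive control. Some values come from a separate run and were rescaled by that run's relative miltefosine IC50.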

L6 = assay: Cytotoxicity against rat L6 cells assessed as reduction in cell viability incubated for 70 hrs by resazurin staining based inverted microscopic analysis; settings: L6, 70 h
Outline: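 Rat L-6 skeletal myoblast line; racemates tested unless stated.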

[1] = Selectivity index, ratio of IC50 for cytotoxicity against rat L6 cells to IC50 for antileishmanial activity against Leishmania donovani MHOM/ET/67/L82 amastigotes; format: toxicity, cell-based; settings: for selectivity ratio: read-out: Ratio IC50
[2] = Leishmania donovani, MHOM/ET/67/L82, 70 h

Structure (SMILES)	pIC50 (Leishmania donovani; [2])	pIC50 (L6)	selectivity ratio [1]	pIC50 (Leishmania donovani)	Ratio IC50 [1]
CC(C)OC(=O)/C=C/c1cc(O)c2c(c1)[C@@H](C(=O)OC(C)C)[C@H](c1ccc(O)c(O)c1)O2	6.19	4.97	16.4	–	–
CC(C)OC(=O)/C=C/c1cc(O)c2c(c1)[C@H](C(=O)OC(C)C)[C@@H](c1ccc(O)c(O)c1)O2	–	–	–	6.28	19.3
COC(=O)/C=C/c1cc(O)c2c(c1)[C@H](C(=O)OC)[C@@H](c1ccc(O)c(O)c1)O2 (racemic)	4.90	6.43	0.03	–	–
COC(=O)/C=C/c1ccc2c(c1)[C@H](C(=O)OC)[C@@H](c1ccc(O)cc1)O2 (racemic)	5.11	4.63	3	–	–
COc1cc([C@H]2Oc3c(OC)cc(/C=C/CO)cc3[C@@H]2CO)ccc1O (racemic)	3.80	4.13	0.5	–	–
COC(=O)/C=C/c1cc(OC)c2c(c1)[C@H](C(=O)OC)[C@@H](c1ccc(O)c(OC)c1)O2 (racemic)	4.97	5.61	0.2	–	–
COc1cc([C@H]2Oc3c(OC)cc(/C=C/C(=O)OC(C)C)cc3[C@@H]2C(=O)OC(C)C)ccc1O (racemic)	5.40	4.99	2.6	–	–
CC(C)(C)OC(=O)/C=C/c1cc(F)c2c(c1)[C@H](C(=O)OC(C)(C)C)[C@@H](c1ccc(O)c(F)c1)O2 (racemic)	5.71	5.04	4.7	–	–
CCCCOC(=O)/C=C/c1cc(OC)c2c(c1)[C@H](C(=O)OCCCC)[C@@H](c1ccc(O)c(OC)c1)O2 (racemic)	5.51	5.09	2.6	–	–
CC(C)(C)OC(=O)/C=C/c1cc(O)c2c(c1)[C@H](C(=O)OC(C)(C)C)[C@@H](c1ccc(O)c(O)c1)O2 (racemic)	5.78	5.04	5.5	–	–
CCOC(=O)/C=C/c1ccc2c(c1)[C@H](C(=O)OCC)[C@@H](c1ccc(O)cc1)O2 (racemic)	5.13	4.58	3.5	–	–
CCOC(=O)/C=C/c1cc(O)c2c(c1)[C@H](C(=O)OCC)[C@@H](c1ccc(O)c(O)c1)O2 (racemic)	5.41	5.00	2.6	–	–
CC(C)OC(=O)/C=C/c1ccc2c(c1)[C@H](C(=O)OC(C)C)[C@@H](c1ccc(O)cc1)O2 (racemic)	5.38	4.84	3.4	–	–
CC(C)(C)OC(=O)/C=C/c1ccc2c(c1)[C@H](C(=O)OC(C)(C)C)[C@@H](c1ccc(O)cc1)O2 (racemic)	5.22	4.88	2.2	–	–
CCCCOC(=O)/C=C/c1cc(O)c2c(c1)[C@H](C(=O)OCCCC)[C@@H](c1ccc(O)c(O)c1)O2 (racemic)	5.78	5.03	5.6	–	–
CCCCCCCCOC(=O)/C=C/c1cc(O)c2c(c1)[C@H](C(=O)OCCCCCCCC)[C@@H](c1ccc(O)c(O)c1)O2 (racemic)	4.63	4.72	0.8	–	–
CCOC(=O)/C=C/c1cc(OC)c2c(c1)[C@H](C(=O)OCC)[C@@H](c1ccc(O)c(OC)c1)O2 (racemic)	5.04	5.35	0.5	–	–
COc1cc([C@H]2Oc3c(OC)cc(/C=C/C(=O)OC(C)(C)C)cc3[C@@H]2C(=O)OC(C)(C)C)ccc1O (racemic)	5.68	4.94	5.4	–	–
CCCCOC(=O)/C=C/c1ccc2c(c1)[C@H](C(=O)OCCCC)[C@@H](c1ccc(O)cc1)O2 (racemic)	4.97	4.84	1.3	–	–
C=CCOC(=O)/C=C/c1cc(O)c2c(c1)[C@H](C(=O)OCC=C)[C@@H](c1ccc(O)c(O)c1)O2 (racemic)	5.20	5.19	1	–	–
CCCCCCCCCCCCCCCCOP(=O)([O-])OCC[N+](C)(C)C [MILTEFOSINE]	6.11	–	–	–	–

From ChEMBL document CHEMBL4765412, “(±)-trans-2-phenyl-2,3-dihydrobenzofurans as leishmanicidal agents: Synthesis, in vitro evaluation and SAR analysis” (Eur J Med Chem, 2020)
